The source of these data is ChEMBL document CHEMBL1131461 (J Med Chem, 1998).

Each structure is given as a SMILES string. Numbering of substitutions follows the chain as printed. pEC50, pIC50: −log10 of the molar value.

Assay [1] deals with T1, Muscarinic acetylcholine receptor M1 (Rattus norvegicus, UniProt P08482).
T1 sequence (P08482 whole entry): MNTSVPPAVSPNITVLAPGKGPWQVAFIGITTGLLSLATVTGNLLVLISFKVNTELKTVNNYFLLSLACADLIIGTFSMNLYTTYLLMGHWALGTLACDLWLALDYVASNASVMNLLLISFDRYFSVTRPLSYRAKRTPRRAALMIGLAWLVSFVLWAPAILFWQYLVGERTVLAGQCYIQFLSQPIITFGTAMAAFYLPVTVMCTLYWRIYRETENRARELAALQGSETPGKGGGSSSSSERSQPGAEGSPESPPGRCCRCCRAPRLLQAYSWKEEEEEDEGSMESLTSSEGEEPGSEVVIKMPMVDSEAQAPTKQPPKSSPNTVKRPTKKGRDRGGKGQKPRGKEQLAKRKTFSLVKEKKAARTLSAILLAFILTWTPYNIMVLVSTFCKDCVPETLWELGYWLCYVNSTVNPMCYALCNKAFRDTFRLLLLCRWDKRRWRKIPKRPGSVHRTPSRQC
In words: Binding affinity for muscarinic acetylcholine receptor M1 using [3H]pirenzepine (Pz) radioligand in rat hippocampus membranes. Format: cell membranes.

Assay [2] concerns the target T1, Muscarinic acetylcholine receptor M1. In words: Binding affinity for muscarinic acetylcholine receptor M1 using [3H]oxotremorine-M (Oxo-M) radioligand in rat hippocampus membranes. Format: cell membranes, Membrane.
The test system of assay [3] is Mus musculus. In words: Intraperitoneal dose of 10 mg/Kg was tested for salivation in mice expressed as score. Format: functional. In short, it runs like this:
(§1)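 Male Cr1:CF1RBR mice, 20–30 g, in groups of five. Compound dissolved in distilled water, given ip at 10 mg/kg. Salivation and tremor scored 30 min after dosing on a 0–2 scale (0 = no effect, 1 = moderate, 2 = marked).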

The target in assay [4] is T2, Muscarinic acetylcholine receptor M1 (Homo sapiens, UniProt P11229).
T2 sequence (P11229 whole entry): T1 sequence (P08482 whole entry) with V5A, S254T, S309P, K320R, G337A, V413I
In words: Effective concentration required for stimulation of phosphoinositol (PI) hydrolysis in the A9 L cell line transfected with the Muscarinic acetylcholine receptor M1. Format: functional, cell-based, A9L.

In assay [5] the test system is Mus musculus. In words: Compound at an intraperitoneal dose of 10 mg/Kg was tested for salivation in mice expressed as score. Format: functional. An outline of the steps:
as §1

The test system of assay [6] is Mus musculus. In words: Compound at an intraperitoneal dose of 10 mg/Kg was tested for salivation in mice expressed as score; 2=Marked salivation or tremor. It is filed as functional. In short, it runs like this: as §1
For assay [7], the system named is Mus musculus. In words: Compound at an intraperitoneal dose of 10 mg/Kg was tested for salivation in mice expressed as score; 1=Moderate salivation or tremor. Format: functional. In short, it runs like this:
as §1

As for `CCCOc1nsnc1OC1CN2CCC1CC2` (configuration not stated), the negative logarithm of the IC50 (pIC50) (in general, the negative decadic logarithm of the IC50, by convention in mol/L) is 7.35 in assay [1] and 7.90 in assay [2]. For the same compound, the Score in the assay on Mus musculus [3] amounted to 0.

In the case of `CCCSc1nsnc1OC12CCCN(CC1)C2` (configuration not stated), the pIC50 in assay [1] is 8.17; in assay [2] it was 8.28. For the same compound, the Score in the assay with Mus musculus [3] is reported as 0.

With `CCCCOc1nsnc1OC1CCNC1` (configuration not stated), in assay [4], the negative-log EC50 (pEC50) (commonly the negative decadic logarithm of the EC50, by convention in mol/L) is 5.31. Further, the results for the negative-log IC50 (pIC50) in assay [1] and in assay [2] were 6.44 and 6.80, respectively. In the assay with Mus musculus [3], this compound came in with a Score of 0.

In the case of `CCCCOc1nsnc1OCC[N+](C)(C)C`, the negative logarithm of the IC50 (pIC50) in assay [1] is 7.39; in assay [2] it was 7.44. The same compound registered a Score in the assay on Mus musculus [3] of 0.

Consider `CCCSc1nsnc1OC1CN2CCC1CC2` (configuration not stated), for which the negative logarithm of the EC50 (pEC50) in assay [4] is 6.37. The compound also yielded a Score in the assay with Mus musculus [5] of 0.8. In addition, the results for the pIC50 in assay [1] and in assay [2] were 7.68 and 8.54, respectively.

Consider `CCCSc1nsnc1O[C@@H]1CC2CCN(C2)C1` (stereo in doubt; 33), for which the negative logarithm of the IC50 (pIC50) in assay [1] was 7.70; in assay [2], 7.82. For the same compound, in the assay with Mus musculus [3], the Score came to 0.

For the compound `c1nsnc1OC1CN2CCC1CC2` (configuration not stated), the pIC50 in assay [1] is 6.08; in assay [2] it was 6.27. In the assay with Mus musculus [3], the Score amounted to 0.

In the case of `CSCCc1nsnc1OC1CN2CCC1CC2` (configuration not stated), the values for the pIC50 in assay [1] and in assay [2] were 7.18 and 7.23, respectively. In the assay on Mus musculus [3], the Score was 0.

`CCCCOc1nsnc1OC1CN2CCC1CC2` (configuration not stated) showed a negative logarithm of the EC50 (pEC50) in assay [4] of 6.99. Also, in the assay with Mus musculus [5], the Score was 0.4. The pIC50 in assay [1] is 7.37; in assay [2] it was 7.97.

As for `CCCCCSc1nsnc1OC1CN2CCC1CC2` (stereo in doubt; 18f), the results for the negative-log IC50 (pIC50) in assay [1] and in assay [2] were 8.43 and 8.19, respectively. This compound came in with a Score in the assay on Mus musculus [3] of 0.

Turning to `CCCCCOc1nsnc1OC1CN2CCC1CC2` (configuration not stated), in assay [4], the pEC50 is 6.78. Moreover, the pIC50 in assay [1] is 7.32; in assay [2], 7.90. In addition, the Score with Mus musculus [3] was found to be 0.

Take `Clc1nsnc1OC1CN2CCC1CC2` (configuration not stated): the results for the pIC50 in assay [1] and in assay [2] were 7.20 and 7.01, respectively. In the assay on Mus musculus [3], this compound returned a Score of 0.

In the assay on Mus musculus [5], `CSc1nsnc1OC1CN2CCC1CC2` (configuration not stated) yielded a Score of 0.4. In addition, the negative logarithm of the IC50 (pIC50) is 7.37 in assay [1] and 7.76 in assay [2].

As for `CCCSc1nsnc1OC1CN2CCC1C2` (stereo in doubt; 26), the pEC50 in assay [4] was 8.72. Further, the Score in the assay on Mus musculus [6] was determined as 2. Also, the pIC50 in assay [1] is 8.36; in assay [2], 9.12.

Consider `CCCCOc1nccnc1OC1CN2CCC1CC2` (configuration not stated), for which the pIC50 in assay [1] was 7.65; in assay [2], 7.42. In addition, the Score in the assay on Mus musculus [3] was determined as 0.

Consider `CC(=O)OC1CN2CCC1CC2` (configuration not stated) [ACECLIDINE], for which, in the assay on Mus musculus [6], the Score is 2.

As for `CCCSc1nsnc1OC1CN2CCCC1C2` (stereo in doubt; 34), the pIC50 in assay [1] is 7.48; in assay [2], 6.75. The compound further displayed a Score with Mus musculus [3] of 0.

In assay [2], `CCCSc1nsnc1C1CN2CCC1C2` (stereo in doubt; 41) had a pIC50 of 9.22.

With `CCCSc1nsnc1OC1CN2CCC1C2` (stereo in doubt; 32), in assay [4], the pEC50 is 6.79. For the same compound, the Score with Mus musculus [5] is listed as 1.8. In addition, the negative-log IC50 (pIC50) is 7.18 in assay [1] and 8.26 in assay [2].

With `CCSCc1nsnc1OC1CN2CCC1CC2` (configuration not stated), the pIC50 was 7.10 in assay [1] and 7.18 in assay [2]. In the assay with Mus musculus [3], this compound showed a Score of 0.

For `CCCCOc1nonc1OC1CN2CCC1CC2` (configuration not stated), the figures for the negative logarithm of the IC50 (pIC50) in assay [1] and in assay [2] were 7.04 and 6.60, respectively. Also, the Score in the assay on Mus musculus [3] came to 0.

As for `CCCSc1nsnc1O[C@@H]1CC2CCN(C2)C1` (stereo in doubt; 27), in the assay on Mus musculus [5], the Score was determined as 0.2. The pIC50 in assay [1] was 8.15; in assay [2] it was 8.55.

For `COc1nsnc1OC1CN2CCC1CC2` (configuration not stated), the pIC50 in assay [1] was 6.81; in assay [2] it was 6.70. In the assay on Mus musculus [3], this compound displayed a Score of 0.

Regarding `CCSc1nsnc1OC1CN2CCC1CC2` (configuration not stated), the pIC50 is 7.70 in assay [1] and 8.19 in assay [2]. This compound also registered a Score with Mus musculus [3] of 0.

In turn, `CCCCCSc1nsnc1OC1CN2CCC1CC2` (stereo in doubt; 18g) gave a pEC50 in assay [4] of 6.87. The compound further yielded a Score in the assay with Mus musculus [5] of 1.2. Besides, the results for the negative logarithm of the IC50 (pIC50) in assay [1] and in assay [2] were 8.57 and 8.85, respectively.

The compound `CCCSc1nsnc1C1CN2CCC1C2` (stereo in doubt; 40) gave a negative logarithm of the IC50 (pIC50) in assay [2] of 8.24.

With `CCOc1nsnc1OC1CN2CCC1CC2` (configuration not stated), the pIC50 is 7.18 in assay [1] and 7.70 in assay [2]. Moreover, in the assay on Mus musculus [3], the Score turned out to be 0.

Consider `CCCCCCOc1nsnc1C1=CCCN(C)C1` [XANOMELINE], for which, in the assay on Mus musculus [3], the Score came to 0.

Regarding `CCCCOc1nsnc1OC1CCN(C)C1` (configuration not stated), the results for the pIC50 in assay [1] and in assay [2] were 7.36 and 7.38, respectively. Also, in the assay on Mus musculus [3], the Score came out at 0.

Turning to `CCCSc1nsnc1OC1CN2CCCC1C2` (stereo in doubt; 28), the negative logarithm of the EC50 (pEC50) in assay [4] is 9.00. In the assay on Mus musculus [6], the Score came out at 2. The pIC50 is 9.26 in assay [1] and 9.42 in assay [2].

In assay [4], `CCCCOc1nsnc1OC1CNC1` had a negative logarithm of the EC50 (pEC50) of 5.21. For the same compound, in assay [2], the pIC50 is 6.98. Further, the Score in the assay with Mus musculus [3] was 0.

Consider `CCCCOc1nsnc1OCCN(C)C`, for which the negative logarithm of the IC50 (pIC50) in assay [1] was 7.16; in assay [2], 7.17. In the assay on Mus musculus [3], this compound yielded a Score of 0.

In assay [4], `CCCCCCSc1nsnc1OC1CN2CCC1CC2` (configuration not stated) had a pEC50 of 6.65. In addition, the pIC50 is 7.55 in assay [1] and 8.12 in assay [2]. Also, the Score in the assay with Mus musculus [7] was found to be 1.

Consider `CCCCCCOc1nsnc1OC1CN2CCC1CC2` (configuration not stated), for which the pEC50 in assay [4] is 6.59. The compound also displayed a Score in the assay on Mus musculus [5] of 0.2. Also, the pIC50 in assay [1] is 7.38; in assay [2], 7.93.

For the compound `CCCCSc1nsnc1OC1CN2CCC1CC2` (configuration not stated), the pEC50 in assay [4] is 7.65. In addition, the pIC50 in assay [1] was 8.30; in assay [2], 8.60. Moreover, the Score in the assay on Mus musculus [7] is 1.

For `CCCCCSc1nsnc1OC1CN2CCC1CC2` (stereo in doubt; 18e), the negative logarithm of the EC50 (pEC50) in assay [4] is 6.36. The same compound came in with a Score in the assay with Mus musculus [5] of 0.6. Moreover, the pIC50 in assay [1] is 8.05; in assay [2], 8.36.
